Experimental data reported in ChEMBL document CHEMBL1152565, “Furo[3',2':3,4]naphtho[1,2-d]imidazole derivatives as potential inhibitors of inflammatory factors in sepsis” (Bioorg Med Chem, 2009).
Calls of active or inactive are those of the source. The calls are words filed in the database; no cut-off is given here.

Key:
Rattus norvegicus [1] = species on record: Rattus norvegicus; test: Inhibition of PMA-induced superoxide generation in Sprague-Dawley rat neutrophils; format: functional; settings: Neutrophil
Outline: (§1)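 Sprague-Dawley rat peripheral blood neutrophils preincubated with compound 5 min at 37 °C, then stimulated 30 min with fMLP (0.3 μM)/CB (5 μg/mL) or PMA (3 nM) in presence of cytochrome c. Superoxide quantified as superoxide dismutase-inhibitable cytochrome c reduction. Final DMSO <0.5% (v/v). IC50 as means ± SE, at least three separate experiments.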

Neutrophil = test: Inhibition of fMLP-induced superoxide generation in Sprague-Dawley rat neutrophils; format: functional, cell-based; outline: as §1
[2] = Antiinflammatory activity against Sprague-Dawley rat neutrophils assessed as inhibition of fMLP/cytochalasin B-induced beta-glucuronidase release; format: functional, cell-based; settings: Neutrophil
Outline: (§2)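 Rat (Sprague-Dawley) peripheral blood neutrophils incubated with test compound 5 min at 37 °C, then stimulated with fMLP (0.3 μM)/cytochalasin B (5 μg/ml) for 45 min. β-Glucuronidase and lysozyme measured in supernatant. Compound stocks in DMSO; final DMSO <0.5% (v/v). Means ± SE of at least three separate experiments.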

[3] = Antiinflammatory activity against Sprague-Dawley rat neutrophils assessed as inhibition of fMLP/cytochalasin B-induced lysozyme release; format: functional, cell-based; settings: Neutrophil; outline: as §2
RAW264.7 [4] = test: Inhibition of LPS-induced nitric oxide accumulation in mouse RAW264.7 cells; format: functional, cell-based
Outline: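 RAW 264.7 macrophages grown in DMEM with 5% FBS at 37 °C, 5% CO2, and stimulated with LPS. Nitrite accumulated in medium read with Griess reagent (sulfanilamide/N-(1-naphthyl)ethylenediamine in phosphoric acid, 5 min) at OD550 against sodium nitrite standard in culture medium. IC50 as means ± SE of at least three experiments.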

RAW264.7 [5] = test: Cytotoxicity against mouse RAW264.7 cells up to 10 uM after 24 hrs by methylene blue assay; format: cell-based; settings: raw264.7, 24 h
Outline: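 RAW 264.7 cells seeded at 2×10^5 cells/well, given LPS plus various compound concentrations for 24 h. Stained with 1% methylene blue for 40 min, washed, dye released with 1% sarcosyl for 4 h, absorbance read at 570 nm. LPS-treated cells without compound set as 100% survival.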

RAW264.7 [6] = test: Inhibition of LPS-induced iNOS protein expression in mouse RAW264.7 cells after 2 hrs by Western blot; format: functional, cell-based
Outline: (§3)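 RAW 264.7 cells (5×10^5 cells/well) pretreated with compound 2 h, then stimulated with LPS 0.1 μg/mL for 24 h. Lysed in RIPA buffer, protein measured by Bradford, 15 μg run on 8% SDS–PAGE and immunoblotted for iNOS with ECL detection. Bands quantified densitometrically relative to β-actin.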

RAW264.7 [7] = test: Inhibition of LPS-induced iNOS protein expression in mouse RAW264.7 cells at 5 uM after 2 hrs by Western blot; format: functional, cell-based; outline: as §3
Rattus norvegicus [8] = test: Inhibition of iNOS mRNA expressing in cecal ligation and puncture Sprague-Dawley rat model at 10 mg/kg, ip treated 1 hr before surgery measured after 24 hrs of surgery by PCR amplification; format: functional; settings: route intraperitoneal
Outline: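 Sprague-Dawley rats aged 6–8 weeks, 3–4 per group, given compound or hydrocortisone 10 mg/kg by intraperitoneal injection 1 h before cecal ligation and puncture. Resuscitated with 1 mL normal saline after surgery; sham animals handled identically. Lung tissue collected 24 h post-surgery; iNOS mRNA band intensities normalized to GAPDH.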

Rattus norvegicus [9] = test: Inhibition of sepsis-induced PGE2 production in cecal ligation and puncture Sprague-Dawley rat model serum at 10 mg/kg, ip treated 1 hr before surgery measured after 24 hrs of surgery by ELISA; format: functional; settings: route intraperitoneal
Outline: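 Sprague-Dawley rats aged 6–8 weeks (3–4 per group) pretreated intraperitoneally with 10 mg/kg compound or hydrocortisone 1 h before cecal ligation and puncture, saline-resuscitated after. Blood taken from portal vein 24 h post-surgery, centrifuged 3000 rpm 20 min, serum stored at -70 °C. PGE2 measured by ELISA; average of three independent studies.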

Structure (SMILES)	IC50 (Rattus norvegicus [1])	IC50 (Neutrophil)	IC50 [2]	IC50 [3]	IC50 (RAW264.7 [4])	Activity (RAW264.7 [5])	inhibition (RAW264.7 [6])	inhibition (RAW264.7 [7])	inhibition in vivo at 10 mg/kg (Rattus norvegicus [8])	inhibition in vivo at 10 mg/kg (Rattus norvegicus [9])
O=Cc1ccc(-c2nc3c4ccccc4c4occc4c3[nH]2)cc1	> 30 µM	> 30 µM	5 µM	7.4 µM	> 10 µM	–	–	–	–	–
c1coc(-c2nc3c4ccccc4c4occc4c3[nH]2)c1	> 30 µM	> 30 µM	11.3 µM	19.5 µM	11.9 µM	Non-toxic	Dose-dependent effect	–	–	–
O=[N+]([O-])c1ccc(-c2nc3c4ccccc4c4occc4c3[nH]2)cc1	> 30 µM	> 30 µM	> 10 µM	> 10 µM	> 10 µM	–	–	–	–	–
CC(=N)NCc1cccc(CN)c1 [1400W]	–	–	–	–	2.7 µM	–	–	–	–	–
O=[N+]([O-])c1ccc(-c2nc3c4ccccc4c4occc4c3[nH]2)o1	> 30 µM	> 30 µM	> 30 µM	> 30 µM	1.5 µM	Non-toxic	Dose-dependent effect	–	–	–
c1ccc(-c2nc3c4ccccc4c4occc4c3[nH]2)cc1	> 30 µM	> 30 µM	11.4 µM	16.3 µM	> 10 µM	–	–	–	–	–
c1ccc2c(c1)c1nc[nH]c1c1ccoc21	> 30 µM	> 30 µM	> 30 µM	> 30 µM	> 30 µM	–	–	–	–	–
O=[N+]([O-])c1ccc(/C=C/c2nc3c4ccccc4c4occc4c3[nH]2)o1	> 30 µM	> 30 µM	> 30 µM	> 30 µM	1.3 µM	Non-toxic	Dose-dependent effect	Active	30%	150%
CN1CCN(CCCN2c3ccccc3Sc3ccc(C(F)(F)F)cc32)CC1 [TRIFLUOPERAZINE]	–	–	12.5 µM	11.9 µM	–	–	–	–	–	–
c1ccc2c(c1)[I+]c1ccccc1-2 [DIPHENYLENEIODONIUM CHLORIDE]	4.3 µM	5.2 µM	–	–	–	–	–	–	–	–
